# FXN GAA850 act: FXN promoter activators, primary screen, cell-based, luciferase luminescence, HEK293 lucGAA850 | 360,000 tested, 0.56% active | HEK293 lucGAA850 FXN promoter luciferase reporter, 24 h; percent of 10 µM SAHA response | activation, % at 6 µM | AID 540364, 2011;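 active = activation above the average of all compounds screened plus 3 SD, cutoff fixed separately per campaign, cut at about 7.5% in these data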;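 also: 0% = DMSO wells and 100% = 10 µM SAHA wells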
# Rad51 HR inh: human RAD51 strand exchange inhibitors, primary screen, biochemical, fluorescence; AID 1385, 2008; DNA repair protein RAD51 homolog 1 (Homo sapiens), Q06609; inhibition, % at 10 µM; hRad51 DNA strand exchange, fluorescence dequenching; 200,000 tested, 0.085% active;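 active = inhibition above 40% at the single screening dose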;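 also: 0% = DMSO control wells and 100% = blanks with heterologous ssDNA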
#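 Material: Human Rad51 nucleoprotein filaments preassembled on unlabelled ssDNA | Also added: Labelled 47-mer dsDNA for strand exchange | Dosing: Single dose, 10 µM final compound | Schedule: 30-min compound preincubation and 15-min exchange, both room temperature | Technique: Fluorescence dequenching at 485/520 nm | Measure: Percent inhibition relative to plate controls and blanks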
# H9c2 TAG inh: inhibitors of triacylglycerol accumulation, primary screen, cell-based, uHTS, fluorescence, H9c2. H9c2 cells, Nile Red lipid (TAG) fluorescence; cells loaded with 200 µM oleic acid. 230,000 tested, 0.66% active. AID 651582, 2012. inhibition, % at 12.5 µM;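 active = pattern-corrected inhibition of lipid staining of at least 50% with the nuclear-stain viability signal not falling by more than 50%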;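 also: 0% = DMSO wells and 100% = triacsin C control wells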
# HIF act: HIF pathway transcriptional activators, primary screen, cell-based, U2OS HRE-luciferase, luminescence; U2OS HRE-luciferase reporter; normalized: DMSO 0%, desferrioxamine 100%; activation, % at 7.5 µM (by protocol); 300,000 tested, 0.32% active; AID 1910, 2009;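 active = mean activation of at least 10% of the iron chelator positive control signal, with at least half of replicates also reaching 10%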
# Hsp70 act: Hsp70 transcriptional activators, primary screen, cell-based, HeLa, Hsp70 promoter luciferase, luminescence, 10 µM; HeLa Hsp70 promoter luciferase reporter; scaled: vehicle 0, proteasome-inhibitor control 100%; activation, % at 10 µM; 200,000 tested, 0.04% active;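 active = activation above the mean across all tested compounds plus 3 SD, cutoff set per campaign, cut at about 5.5% in these data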;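 also: 100% = MG132 at 30 µM as the positive control and 0% = DMSO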
# ABHD5 PLIN5 PPI: ABHD5-PLIN5 interaction inhibitors, primary screen, cell lysate, split luciferase complementation, luminescence. Perilipin-5 (Homo sapiens) + 1-acylglycerol-3-phosphate O-acyltransferase ABHD5 (Homo …. Split G. princeps luciferase complementation, 4 h. inhibition, % at 4 µM. 360,000 tested, 0.78% active. AID 602281, 2012;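 active = inhibition above the mean inhibition across every tested compound plus 3 SD, cut at about 22% in these data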;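 also: 0% = DMSO only wells and the 100% control is not disclosed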
# ABHD5-PLIN5 conf: ABHD5-PLIN5 interaction inhibitors, confirmation, biochemical, luminescence; shares compounds with ABHD5 PLIN5 PPI; inhibition, % at 4 µM; 2,200 tested, 67% active; AID 651612, 2012; in the data active = inhibition above about 23%;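 also: 0% = DMSO vehicle wells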
# HNF4 counter: HNF4 dimerization inhibitors, counter-screen for ABHD5-PLIN5 interaction inhibitor project, biochemical, split-luciferase complementation, luminescence; shares compounds with ABHD5 PLIN5 PPI; AID 651674, 2012; inhibition, % at 4 µM; 2,200 tested, 77% active;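 active = mean inhibition across replicate wells exceeding the computed hit threshold, cut at about 13% in these data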;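 also: light from luciferase halves that rejoin when HNF4 fusion proteins dimerize; 0% = DMSO only wells and the 100% control is not given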
# Target sequence (P41235 whole entry, looked up, the tested form may be a part): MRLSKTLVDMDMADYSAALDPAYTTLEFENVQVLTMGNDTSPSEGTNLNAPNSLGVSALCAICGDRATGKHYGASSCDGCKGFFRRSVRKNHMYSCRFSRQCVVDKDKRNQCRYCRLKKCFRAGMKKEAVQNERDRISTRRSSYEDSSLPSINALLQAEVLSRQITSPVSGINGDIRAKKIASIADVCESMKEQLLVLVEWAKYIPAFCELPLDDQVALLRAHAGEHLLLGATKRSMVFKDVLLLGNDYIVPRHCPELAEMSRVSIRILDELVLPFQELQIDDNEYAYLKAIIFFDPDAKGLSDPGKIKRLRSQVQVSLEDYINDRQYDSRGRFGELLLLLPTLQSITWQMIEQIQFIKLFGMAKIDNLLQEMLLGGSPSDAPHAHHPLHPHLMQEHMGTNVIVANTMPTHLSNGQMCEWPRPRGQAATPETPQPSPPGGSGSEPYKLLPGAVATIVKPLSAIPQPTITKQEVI
# An asterisk follows results filed as active; i = inactive; . = no result given. Sampled rows, rich in hits. Any-hit rate of the full collection: about 1.9%.
SMILES,FXN GAA850 act,Rad51 HR inh,H9c2 TAG inh,HIF act,Hsp70 act,ABHD5 PLIN5 PPI,ABHD5-PLIN5 conf,HNF4 counter
O=C(C[n+]1cccc(CNC(=O)c2ccc(OC(F)F)cc2)c1)Nc1ccc(SC(F)F)cc1,-1,24,.,-1,0,29*,16,3
Cc1ccc(-c2nn(-c3ccccc3)cc2CN(Cc2ccccc2)C(=O)c2ccco2)o1,0,-8,21,0,-1,38*,15,21*
CC(=O)c1ccc(OCc2cn(CC(=O)c3ccc(O)cc3)nn2)cc1,0,.,3,.,.,23*,20,24*
O=C(N[C@@H](Cc1ccccc1)C(=O)CCl)OCc1ccccc1,-8,.,19,.,.,65*,96*,106*
COc1ccc(OCc2n(CC(=O)OC3CC(C)CCC3C(C)C)c3ccccc3[n+]2C)cc1 (stereo unspecified),-2,-13,39,0,.,39*,14,9
Cc1nnc(N=c2ssnc2Cl)o1,2,.,18,.,.,47*,98*,110*
COC(=O)C[C@H]1CC[C@@H](NC(=O)Nc2cccc(OC)c2)[C@@H](CO)O1,.,.,.,.,.,-7,.,.
COc1ccc(N2C(=O)CSC2c2ccc(F)cc2)cc1 (stereo unspecified),0,.,.,-17,.,9,.,.
CCCOc1ccc(Cl)cc1/C=C1/C(=O)ON=C1C,1,.,.,-16,.,6,.,.
COc1ccc(OC)c(NC(=O)CN2C(=O)CSc3ccc(S(=O)(=O)N4CCCC4)cc32)c1,1,.,.,0,.,54*,1,7
CC(Sc1ccsc1[N+](=O)[O-])C(=O)NCc1ccco1 (stereo unspecified),0,-5,-3,0,0,28*,10,21*
CC(C)(C)NC(=O)C(C1CC1)n1c(=O)c(-c2ccco2)nc2ccccc21 (stereo unspecified),.,.,.,.,.,51*,73*,23*
O=C(O)c1cccc(N2C(=O)C=CC2=O)c1,1,.,-6,.,.,37*,44*,104*
CCN1C[C@@H]2[C@@H]3C(=O)N(C)C(=O)[C@@H]3[C@](CC)(C1=O)N2C(=O)c1ccc(Cl)cc1,-1,.,-4,.,.,0,.,.
N=C1C=CC(=C(c2ccc(N)cc2)c2ccc(N)cc2)C=C1,-4,.,-21,.,.,34*,56*,60*
CC(C)(NC(=O)c1ccccc1)c1nc2ccccc2s1,2,.,-10,0,.,-1,.,.
Cc1ccsc1C(=O)NCCc1c[nH]c2ccccc12,2,.,-22,2,.,3,.,.
CCC(c1nnnn1Cc1ccco1)N(Cc1ccccc1OC)Cc1cc2cc(C)ccc2[nH]c1=O (stereo unspecified),0,1,6,0,0,8,.,.
O=C(O)[C@H](Cc1ccccc1)N1C(=O)c2c(Cl)c(Cl)c(Cl)c(Cl)c2C1=O,3,.,12,0,.,71*,-7,4
CCCCCCCCN1C(=O)[C@H](CC(=O)NCc2ccc(C)o2)C[C@@]2(C(=O)OCC)CCC=C12,.,.,.,.,.,31*,28*,16*
CCCn1cc(CN2CCC(Oc3ccc(C(=O)N4CCCC4)cc3)CC2)c(C)n1,2,.,.,0,.,-1,.,.
COc1ccc(OC)c2sc(NC(=O)C3=COCCO3)nc12,4,-4,15,0,0,38*,11,4
CC1=CC(C)(C)Nc2ccc(OC(=O)C(C)N3C(=O)c4ccccc4C3=O)cc21 (stereo unspecified),5,-2,4,-2,0,58*,90*,24*
Cc1ccc(C(=O)Nc2cccc(S(=O)(=O)N3CCCCC3)c2)cc1S(=O)(=O)N1CCOCC1,1,.,-19,.,.,-1,.,.
O=C(CC(Nc1ccc(Cl)cc1Cl)C(=O)O)c1ccccc1 (stereo unspecified),-12,14,0,-2,.,78*,16,80*
SMILES,FXN GAA850 act,Rad51 HR inh,H9c2 TAG inh,HIF act,Hsp70 act,ABHD5 PLIN5 PPI,ABHD5-PLIN5 conf,HNF4 counter
COc1ccc(CNC(=O)CN(c2cccc([N+](=O)[O-])c2)S(C)(=O)=O)cc1,2,1,1,0,0,-5,.,.
CC1=CC(C)(C)Nc2ccc(OC(=O)c3ccco3)cc21,5,0,.,-1,0,67*,91*,91*
CC(C)(C)NC(=O)C(c1ccc(C(F)(F)F)cc1)n1c(=O)c(-c2ccco2)nc2ccccc21 (stereo unspecified),.,.,.,.,.,60*,87*,38*
COc1cc(/C=C/c2ccc3cccc(O)c3n2)cc(OC)c1OC,-5,.,.,4,.,4,.,.
CCC[C@@H](CN1CCC[C@H]1CN1C(N)=NC[C@@H]1Cc1ccccc1)N1C[C@@H]([C@H](C)CC)N(CCc2ccc(Cl)c(Cl)c2)C1=N,3,.,-1,.,.,26*,12,3
Cc1ccc(Cc2c(-c3ccco3)nc3ccc(C)cn23)cc1,.,.,.,.,.,37*,14,34*
CC(C)C(=O)N(c1cc2sc(=O)oc2c2ccccc12)S(=O)(=O)c1cccs1,4,-12,.,.,0,68*,9,75*
COc1cccc(-n2nc(C(N)=O)c(O)cc2=O)c1,2,-3,-8,0,0,-10,.,.
O=C1C(Cl)=C(N2CCOCC2)C(=O)N1c1ccccc1Cl,0,-4,.,0,0,30*,59*,85*
COc1cc(/C=N/NC(=O)CSc2cc(C)c(Br)cc2C)ccc1O,0,2,-17,0,0,4,.,.
CC1CN(c2ccc([N+](=O)[O-])c(NCCOc3ccccc3)c2)CCN1 (stereo unspecified),2,2,.,0,0,29*,16,0
Cc1ccc(C(=O)Nc2nc3ccccc3c(=O)s2)cc1,2,-4,.,2,0,29*,6,-10
Cc1ccc(C(CC(=O)O)NC(=O)CCNC(=O)c2ccco2)cc1 (stereo unspecified),-1,.,4,.,.,14,.,.
O=[N+]([O-])c1ccc(-c2ccc(/C=N/Nc3nc(N4CCCC4)nc(N4CCCC4)n3)o2)cc1,2,.,18,0,0,-3,.,.
COc1ccc(-c2csc(N3C(=O)CNC3=S)n2)cc1,6,-8,.,0,0,-1,.,.
